From ChEMBL document CHEMBL1124929, “Indolo[2,1-a]isoquinolines. Syntheses, steroid hormone receptor binding affinities, and cytostatic activity” (1990)
One block for each molecule: values may come before it.

Columns and labels:
[1] = molecular target: T1, Androgen Receptor (Bos taurus) (UniProt Q5EM59); assay: Relative binding affinity(RBA) for 50% displacement of [3H]mibolerone from Androgen receptor compared to testorone
T1 sequence (whole entry): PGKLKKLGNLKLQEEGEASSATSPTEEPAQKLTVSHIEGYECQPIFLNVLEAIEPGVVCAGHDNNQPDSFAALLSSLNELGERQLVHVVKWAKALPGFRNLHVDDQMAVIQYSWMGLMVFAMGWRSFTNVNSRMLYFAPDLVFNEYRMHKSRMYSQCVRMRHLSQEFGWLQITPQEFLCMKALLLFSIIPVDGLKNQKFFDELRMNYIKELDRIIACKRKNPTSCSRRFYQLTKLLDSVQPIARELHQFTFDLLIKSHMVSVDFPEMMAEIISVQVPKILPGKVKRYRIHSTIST
Method in brief: (§1)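 Receptor source was calf uterine cytosol (105000g supernatant, 3 mg/mL protein in assay). Buffers were Tris/EDTA pH 7.4, with NaN₃ for ER, molybdate/glycerol for AR, and sucrose for PR. Tracers were 1 nM [³H]estradiol, [³H]mibolerone or [³H]Org 2058. Incubation was at 0–4 °C for 16 h (ER) or 2 h (AR, PR), with 4–6 competitor concentrations. Nonspecific binding used 2 µM of the unlabeled hormone. Separation was by dextran-coated charcoal. RBA is the ratio of IC50 values for hormone and compound ×100, mean of two triplicate experiments.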

[2] = molecular target: Estrogen receptor (Bos taurus) (UniProt Q9XSB5+P49884); assay: Relative binding affinity(RBA) for 50% displacement of [3H]-estradiol from Estrogen receptor compared to 17-beta-estradiol; type: protein assay; method in brief: as §1
Bos taurus = organism: Bos taurus; assay: Relative binding affinity(RBA) as ratio of progesterone and compound required to displace [3H]-org 2058 binding to Progesterone receptor by 50%; method in brief: as §1
MDA-MB-231 [3] = assay: Cytostatic effect on hormone-independent MDA-MB 231 human breast cancer cell proliferation at 1x10E-5 M; type: functional
Method in brief: (§2)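 Cells were plated at about 2 × 10⁴ per well in six-well dishes. MCF-7 cells were grown in modified improved MEM with 5% NCS, switched to charcoal-treated NCS two weeks before the test, and exposed for 5 days with a re-dose on day 4. MDA-MB 231 cells were grown in McCoy 5a with 10% NCS and exposed for 2 days. Compounds were given 1 day after plating in 0.1% DMSO, with DMSO-matched controls. Read-out was cell number as % T/C, mean of three experiments with six dishes.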

MDA-MB-231 [4] = assay: Effect on [3H]thymidine incorporation into MDA-MB 231 human breast cancer cells at 1x10E-5 M; type: functional
Method in brief: (§3)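 Cells were seeded at ~2 × 10⁴ per well, treated from the next day in 0.1% DMSO, with DMSO controls. MCF-7 cells were held in charcoal-stripped NCS for 2 weeks, treated for 5 days and re-dosed on day 4. MDA-MB 231 cells were grown in McCoy 5a/10% NCS and treated for 2 days. At the end, 1 µCi [³H]thymidine per well was added for 2 h. Result is % T/C, mean of three experiments × six dishes.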

MDA-MB-231 [5] = assay: Effect on [3H]-thymidine incorporation into MDA-MB 231 human breast cancer cells at 1x10E-6M; type: functional; method in brief: as §3
MDA-MB-231 [6] = assay: Cytostatic effect on hormone-independent MDA-MB 231 human breast cancer cell proliferation at5x10E-6M; type: functional; method in brief: as §2
MDA-MB-231 [7] = assay: Effect on [3H]thymidine incorporation into MDA-MB 231 human breast cancer cells at 5x10E-6M; type: functional; method in brief: as §3
MCF7 [8] = assay: Effect on hormone-dependent MCF-7 human breast cancer cell proliferation at 5x10E-6M; type: functional; method in brief: as §2
MCF7 [9] = assay: Effect on [3H]thymidine incorporation into MCF-7 human breast cancer cells at 5x10E-6M; type: functional; method in brief: as §3
MCF7 [10] = assay: Effect on hormone-dependent MCF-7 human breast cancer cell proliferation at 1x10E-5 M; type: functional; method in brief: as §2
MCF7 [11] = assay: Effect on [3H]thymidine incorporation into MCF-7 human breast cancer cells at 1x10E-5 M; type: functional; method in brief: as §3
MCF7 [12] = assay: Effect on hormone-dependent MCF-7 human breast cancer cell proliferation at 1x10E-6M; type: functional; method in brief: as §2
MCF7 [13] = assay: Effect on [3H]thymidine incorporation into MCF-7 human breast cancer cells at 1x10E-6M; type: functional; method in brief: as §3
[14] = molecular target: T2, Estrogen receptor (Mus musculus) (UniProt O08537+P19785); assay: Estrogenic activity in uterotrophic assay in immature mice at 125 ug subcutaneous dose; type: functional
T2 sequence (O08537 whole entry, looked up): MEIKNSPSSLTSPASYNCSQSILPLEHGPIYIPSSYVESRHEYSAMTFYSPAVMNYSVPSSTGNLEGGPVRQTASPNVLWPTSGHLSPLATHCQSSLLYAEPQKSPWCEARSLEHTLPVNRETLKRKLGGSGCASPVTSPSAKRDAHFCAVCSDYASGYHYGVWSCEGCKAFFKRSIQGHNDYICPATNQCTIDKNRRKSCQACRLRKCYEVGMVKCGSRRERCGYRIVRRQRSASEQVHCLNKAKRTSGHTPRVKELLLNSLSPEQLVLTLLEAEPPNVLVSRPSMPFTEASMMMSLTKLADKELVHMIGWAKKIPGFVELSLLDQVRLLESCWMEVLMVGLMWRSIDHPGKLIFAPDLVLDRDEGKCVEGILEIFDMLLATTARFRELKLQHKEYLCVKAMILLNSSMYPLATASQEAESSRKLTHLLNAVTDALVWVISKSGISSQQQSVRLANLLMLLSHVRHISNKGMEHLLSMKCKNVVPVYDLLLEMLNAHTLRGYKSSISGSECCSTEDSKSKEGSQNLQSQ
T2 sequence (P19785 whole entry, looked up): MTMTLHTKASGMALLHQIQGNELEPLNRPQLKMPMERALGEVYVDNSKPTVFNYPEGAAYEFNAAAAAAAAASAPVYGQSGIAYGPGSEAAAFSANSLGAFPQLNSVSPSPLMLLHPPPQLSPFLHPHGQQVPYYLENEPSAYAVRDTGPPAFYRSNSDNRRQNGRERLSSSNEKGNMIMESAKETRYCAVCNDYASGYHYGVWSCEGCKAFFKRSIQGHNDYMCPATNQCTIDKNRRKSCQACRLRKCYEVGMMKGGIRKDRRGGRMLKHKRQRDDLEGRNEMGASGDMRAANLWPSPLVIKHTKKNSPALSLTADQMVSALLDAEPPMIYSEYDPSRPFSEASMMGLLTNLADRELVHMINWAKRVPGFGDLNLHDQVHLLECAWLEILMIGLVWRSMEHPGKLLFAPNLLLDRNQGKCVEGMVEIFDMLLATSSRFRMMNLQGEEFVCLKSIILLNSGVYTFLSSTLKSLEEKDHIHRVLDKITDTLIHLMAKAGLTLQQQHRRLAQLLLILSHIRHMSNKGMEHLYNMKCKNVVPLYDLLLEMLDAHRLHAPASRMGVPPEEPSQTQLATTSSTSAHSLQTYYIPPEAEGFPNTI
Method in brief: (§4)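 Immature female NMRI mice, 20 days old, in groups of 6-10, were dosed sc once daily for three consecutive days. Compounds were given in PEG/0.9% saline 1:1; vehicle controls were included. Animals were killed 24 h after the last dose. Uteri were fixed in Bouin solution and the effect was taken as uterine dry weight (mg)/body weight (g) ×100, given as mean ± SD.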

[15] = molecular target: T2, Estrogen receptor (Mus musculus); assay: Estrogenic activity in uterotrophic assay in immature mice at 2 ug subcutaneous dose; type: functional; method in brief: as §4
[16] = molecular target: T2, Estrogen receptor (Mus musculus); assay: (§5) Estrogenic activity in uterotrophic assay in immature mice at 40.0 ug subcutaneous dose; type: functional; method in brief: as §4
[17] = molecular target: T2, Estrogen receptor (Mus musculus); assay: as §5; type: functional; method in brief: as §4; remark: listed apart in the source
[18] = molecular target: T2, Estrogen receptor (Mus musculus); assay: Inhibition of 0.4 ug estrone-stimulated uterine growth in mice at 40.0 ug subcutaneous dose; type: functional
Method in brief: (§6)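 Immature 20-day-old female NMRI mice received sc injections on three consecutive days. Each injection held 0.4 µg estrone plus the compound in PEG/saline 1:1. […] Significance was tested by Mann-Whitney U test.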

[19] = molecular target: T2, Estrogen receptor (Mus musculus); assay: Inhibition of 0.4 ug estrone-stimulated uterine growth in mice at 2 ug subcutaneous dose; type: functional; method in brief: as §6
MDA-MB-231 [20] = assay: Cytostatic effect on hormone-independent MDA-MB 231 human breast cancer cell proliferation at 1x10E-6M; type: functional; method in brief: as §2
[21] = molecular target: T1, Androgen Receptor (Bos taurus); assay: Relative binding affinities (RBA) for Androgen receptor (AR); method in brief: as §1

SMILES: CC(=O)Oc1ccc2c(c1)CCn1c-2cc2cc(OC(C)=O)ccc21
relative binding affinity (RBA) [21]: < 0.01
RBA [2]: 2
RBA (Bos taurus): < 0.01

SMILES: CC(=O)Oc1cc2c(cc1OC(C)=O)-c1cc3cc(OC(C)=O)c(OC(C)=O)cc3n1CC2
RBA [1]: < 0.01
RBA [2]: < 0.01

SMILES: CC(=O)Oc1ccc2cc3n(c2c1)CCc1cc(OC(C)=O)c(OC(C)=O)cc1-3
RBA [1]: < 0.01
RBA [2]: 0.05

More lines, main results first:

RBA [1]: 0.2
RBA [2]: 0.16
RBA (Bos taurus): 0.01
SMILES: CC(=O)Oc1ccc2c(c1)CCn1c-2cc2ccc(OC(C)=O)cc21

RBA [1]: < 0.01
RBA [2]: 2.9
Effect [14]: 55.8
Effect [15]: 21.2
Effect [16]: 42.8
Effect [17]: 49.7
inhibition [18]: 15.7%
inhibition [19]: 11.7%
RBA (Bos taurus): 0.04
SMILES: CCC1Cc2cc(OC(C)=O)c(OC(C)=O)cc2-c2cc3cc(OC(C)=O)ccc3n21 (stereo unspecified)
T/C (MDA-MB-231 [3]): 51%
T/C (MDA-MB-231 [4]): 38%
T/C (MDA-MB-231 [5]): 77%
T/C (MDA-MB-231 [6]): 62%
T/C (MDA-MB-231 [7]): 35%
T/C (MCF7 [8]): 39%
T/C (MCF7 [9]): 11%
T/C (MCF7 [10]): 22%
T/C (MCF7 [11]): 3%
T/C (MCF7 [12]): 89%
T/C (MCF7 [13]): 95%
T/C (MDA-MB-231 [20]): 100%
